Measurements taken from ChEMBL document CHEMBL4184236, “Design, synthesis and biological evaluation of matrine derivatives as potential anticancer agents” (Bioorg Med Chem Lett, 2018).

How the values were obtained:
Type in all cases: functional, cell-based
[1] = tested on: CNE-2; assay: Anticancer activity against human CNE2 cells assessed as reduction in cell viability incubated for 48 hrs MTT assay; details: CNE-2, 48 h
Outline: (§1)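 MTT assay on human hepatocarcinoma SMMC-7721, lung carcinoma A549 and nasopharyngeal carcinoma CNE2 cells, with matrine as comparator and cisplatin as positive control. IC50 is the concentration that lowers optical density of treated cells by 50% versus untreated cells, given as the mean ± SD of three experiments.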

[2] = tested on: SMMC-7721; assay: Anticancer activity against human SMMC7721 cells assessed as reduction in cell viability incubated for 48 hrs MTT assay; details: SMMC-7721, 48 h; outline: as §1
[3] = tested on: A549; assay: Anticancer activity against human A549 cells assessed as reduction in cell viability incubated for 48 hrs MTT assay; details: A549, 48 h; outline: as §1

Row | SMILES | IC50 [2] [µM] | IC50 [3] [µM] | IC50 [1] [µM]
1 | COc1cc(Cn2cccc2/C=C2\CC[C@@H]3[C@H]4CCCN5CCC[C@@H](CN3C2=O)[C@@H]45)cc(OC)c1OC | 13.3 | 18.9 | 7.83
2 | O=C1CCC[C@@H]2[C@H]3CCCN4CCC[C@@H](CN12)[C@@H]34 [MATRINE] | 6590 | 5720 | 5280
3 | CC(C)(C)c1ccc(Cn2cccc2/C=C2\CC[C@@H]3[C@H]4CCCN5CCC[C@@H](CN3C2=O)[C@@H]45)cc1 | 16 | 15.8 | 13.8
4 | COc1cccc(Cn2cccc2/C=C2\CC[C@@H]3[C@H]4CCCN5CCC[C@@H](CN3C2=O)[C@@H]45)c1 | 13.4 | 29.8 | 7.05
5 | COc1ccc(Cn2cccc2/C=C2\CC[C@@H]3[C@H]4CCCN5CCC[C@@H](CN3C2=O)[C@@H]45)cc1 | 41.6 | 39.1 | 28.8
6 | O=C1/C(=C/c2cccn2Cc2ccc(OCc3ccccc3)cc2)CC[C@@H]2[C@H]3CCCN4CCC[C@@H](CN12)[C@@H]34 | 12.9 | 13.1 | 10.8
7 | Cc1ccc(Cn2cccc2/C=C2\CC[C@@H]3[C@H]4CCCN5CCC[C@@H](CN3C2=O)[C@@H]45)cc1 | 27.9 | 24.4 | 21.9
8 | O=C1/C(=C/c2cccn2Cc2cccc(Br)c2)CC[C@@H]2[C@H]3CCCN4CCC[C@@H](CN12)[C@@H]34 | 16.2 | 13.8 | 15
9 | CC(C)(C)c1ccc(Cn2ccc3cc(/C=C4\CC[C@@H]5[C@H]6CCCN7CCC[C@@H](CN5C4=O)[C@@H]67)ccc32)cc1 | 10.7 | 10.9 | 8.99
10 | Cc1ccccc1Cn1cccc1/C=C1\CC[C@@H]2[C@H]3CCCN4CCC[C@@H](CN2C1=O)[C@@H]34 | 22.4 | 29.3 | 28.4
11 | O=C1/C(=C/c2cccn2Cc2ccccc2Cl)CC[C@@H]2[C@H]3CCCN4CCC[C@@H](CN12)[C@@H]34 | 26 | 26.2 | 26.3
12 | O=C1/C(=C/c2cccn2Cc2ccc(F)cc2)CC[C@@H]2[C@H]3CCCN4CCC[C@@H](CN12)[C@@H]34 | 34 | 31.6 | 26.4
13 | CC(C)(C)c1cc(Cn2cccc2/C=C2\CC[C@@H]3[C@H]4CCCN5CCC[C@@H](CN3C2=O)[C@@H]45)cc(C(C)(C)C)c1 | > 40 | > 40 | > 40
14 | Cc1ccccc1Cn1cc(/C=C2\CC[C@@H]3[C@H]4CCCN5CCC[C@@H](CN3C2=O)[C@@H]45)c2ccccc21 | 12 | 12.1 | 10.8
15 | COc1cc(Cn2cc(/C=C3\CC[C@@H]4[C@H]5CCCN6CCC[C@@H](CN4C3=O)[C@@H]56)c3ccccc32)cc(OC)c1OC | 15.5 | > 50 | 20
16 | O=C1/C(=C/c2cccn2Cc2ccccc2Br)CC[C@@H]2[C@H]3CCCN4CCC[C@@H](CN12)[C@@H]34 | 15.1 | 12 | 17.3
17 | O=C1/C(=C/c2cccn2Cc2cccc(Cl)c2)CC[C@@H]2[C@H]3CCCN4CCC[C@@H](CN12)[C@@H]34 | 20.9 | 22.3 | 16.3
18 | O=C1/C(=C/c2cccn2Cc2ccc3ccccc3c2)CC[C@@H]2[C@H]3CCCN4CCC[C@@H](CN12)[C@@H]34 | 20.3 | 23.9 | 14.7
19 | Cc1cccc(Cn2cccc2/C=C2\CC[C@@H]3[C@H]4CCCN5CCC[C@@H](CN3C2=O)[C@@H]45)c1 | 30.7 | 44.3 | 24.5
20 | O=C1/C(=C/c2cccn2Cc2ccccc2)CC[C@@H]2[C@H]3CCCN4CCC[C@@H](CN12)[C@@H]34 | 38.4 | 42.9 | 45.7
21 | CC(C)(C)c1ccc(Cn2ccc3c(/C=C4\CC[C@@H]5[C@H]6CCCN7CCC[C@@H](CN5C4=O)[C@@H]67)cccc32)cc1 | 13.8 | 15.5 | 9.75

Continued, in another order:

Row | IC50 [2] [µM] | IC50 [3] [µM] | SMILES | IC50 [1] [µM]
22 | 8.65 | 9.74 | O=C1/C(=C/c2cn(Cc3ccc4ccccc4c3)c3ccc(Br)cc23)CC[C@@H]2[C@H]3CCCN4CCC[C@@H](CN12)[C@@H]34 | 12.5
23 | 8.35 | 9.13 | Cc1ccc2c(c1)c(/C=C1\CC[C@@H]3[C@H]4CCCN5CCC[C@@H](CN3C1=O)[C@@H]45)cn2Cc1cccc(Cl)c1 | 11.8
24 | 8.52 | 9.24 | Cc1cccc(Cn2cc(/C=C3\CC[C@@H]4[C@H]5CCCN6CCC[C@@H](CN4C3=O)[C@@H]56)c3ccccc32)c1 | 7.91
25 | 36.6 | 47.1 | O=C1/C(=C/c2cccn2Cc2ccc(OC(F)(F)F)cc2)CC[C@@H]2[C@H]3CCCN4CCC[C@@H](CN12)[C@@H]34 | 23.9
26 | 21.6 | 21.6 | O=C1/C(=C/c2cccn2Cc2ccc(Cl)cc2)CC[C@@H]2[C@H]3CCCN4CCC[C@@H](CN12)[C@@H]34 | 15.2
27 | 8.01 | 11.2 | COc1ccc(Cn2cc(/C=C3\CC[C@@H]4[C@H]5CCCN6CCC[C@@H](CN4C3=O)[C@@H]56)c3ccccc32)cc1 | 8.43
28 | 11.9 | 13.9 | O=C1/C(=C/c2cn(Cc3ccccc3)c3ccccc23)CC[C@@H]2[C@H]3CCCN4CCC[C@@H](CN12)[C@@H]34 | 10.8
29 | 6.83 | 7.07 | O=C1/C(=C/c2cccc3c2ccn3Cc2cccc(Cl)c2)CC[C@@H]2[C@H]3CCCN4CCC[C@@H](CN12)[C@@H]34 | 6.64
30 | 17.6 | 18.3 | O=C1/C(=C/c2cn(Cc3ccccc3Cl)c3ccccc23)CC[C@@H]2[C@H]3CCCN4CCC[C@@H](CN12)[C@@H]34 | 17.4
31 | 9.73 | 5.24 | O=C1/C(=C/c2cn(Cc3ccc(OC(F)(F)F)cc3)c3ccc(Cl)cc23)CC[C@@H]2[C@H]3CCCN4CCC[C@@H](CN12)[C@@H]34 | 3.52
32 | 6.82 | 7.03 | O=C1/C(=C/c2cn(Cc3ccc(OC(F)(F)F)cc3)c3ccccc23)CC[C@@H]2[C@H]3CCCN4CCC[C@@H](CN12)[C@@H]34 | 6.64
33 | 11.2 | 12.1 | O=C1/C(=C/c2cn(Cc3ccc(Cl)cc3)c3ccccc23)CC[C@@H]2[C@H]3CCCN4CCC[C@@H](CN12)[C@@H]34 | 11
34 | 5.65 | 7.12 | COc1ccc2c(c1)c(/C=C1\CC[C@@H]3[C@H]4CCCN5CCC[C@@H](CN3C1=O)[C@@H]45)cn2Cc1ccc(Cl)cc1 | 4.65
35 | 28.2 | 28.4 | COc1ccc(Cn2ccc3c(/C=C4\CC[C@@H]5[C@H]6CCCN7CCC[C@@H](CN5C4=O)[C@@H]67)cccc32)cc1 | 15.5
36 | 16.8 | 18.1 | O=C1/C(=C/c2cn(Cc3ccc(Br)cc3)c3ccccc23)CC[C@@H]2[C@H]3CCCN4CCC[C@@H](CN12)[C@@H]34 | 14.7
37 | 11.8 | 12.5 | COc1ccc(Cn2cc(/C=C3\CC[C@@H]4[C@H]5CCCN6CCC[C@@H](CN4C3=O)[C@@H]56)c3ccccc32)cc1OC | 11.6
38 | 13.7 | 15.3 | COc1cccc(Cn2cc(/C=C3\CC[C@@H]4[C@H]5CCCN6CCC[C@@H](CN4C3=O)[C@@H]56)c3ccccc32)c1 | 9.31
39 | 9.55 | 9.68 | CC(C)(C)c1ccc(Cn2cc(/C=C3\CC[C@@H]4[C@H]5CCCN6CCC[C@@H](CN4C3=O)[C@@H]56)c3ccccc32)cc1 | 7.73
40 | 6.21 | 6.33 | COc1ccc2c(c1)c(/C=C1\CC[C@@H]3[C@H]4CCCN5CCC[C@@H](CN3C1=O)[C@@H]45)cn2Cc1ccccc1Cl | 6.06
41 | 9.76 | 12.6 | O=C1/C(=C/c2cn(Cc3ccc(OCc4ccccc4)cc3)c3ccccc23)CC[C@@H]2[C@H]3CCCN4CCC[C@@H](CN12)[C@@H]34 | 11.7
42 | 6.89 | 7.45 | COc1ccc2c(c1)c(/C=C1\CC[C@@H]3[C@H]4CCCN5CCC[C@@H](CN3C1=O)[C@@H]45)cn2Cc1ccc2ccccc2c1 | 6.72
43 | 9.81 | 16.8 | O=C1/C(=C/c2cn(Cc3cccc(Cl)c3)c3ccc(Br)cc23)CC[C@@H]2[C@H]3CCCN4CCC[C@@H](CN12)[C@@H]34 | 8.5
44 | 5.65 | 8.53 | O=C1/C(=C/c2cn(Cc3ccc4ccccc4c3)c3ccccc23)CC[C@@H]2[C@H]3CCCN4CCC[C@@H](CN12)[C@@H]34 | 4.56
45 | 8.73 | 10.1 | COc1ccc2c(/C=C3\CC[C@@H]4[C@H]5CCCN6CCC[C@@H](CN4C3=O)[C@@H]56)cn(Cc3ccc(Cl)cc3)c2c1 | 6.84
